ChEMBL document CHEMBL1143896, “Discovery of piperazinylimidazo[1,2-a]pyridines as novel S4 binding elements for orally active factor Xa inhibitors” (Bioorg Med Chem, 2008)
Calls of active or inactive are those of the source. The calls are words filed in the database; no cut-off is given here.

Assays:
Coagulation factor X = Coagulation factor X (Homo sapiens, UniProt P00742); test: Inhibition of human factor 10a
Plasma [1] = test: Anticoagulant potency in human plasma assessed as concentration required to double prothrombin time; assay type: functional
In short: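 Compound in DMSO is added to normal human plasma (3% v/v) and preincubated 4 min at 37 °C. Clotting is started with thromboplastin and timed on an automatic coagulometer. Prolongation is measured against a DMSO control. The concentration that doubles clotting time comes from a least-squares regression, as a mean of duplicate measurements.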

Mus musculus [2] = test: Ex vivo anticoagulant potency in ICR mouse blood assessed as 1.1 times prolongation of prothrombin time at 30 mg/kg, po after 1 hr relative to control; assay type: functional, organism-based; set-up: dose 30 mg/kg
In short: (§1)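 Male ICR mice (30–35 g) are fasted >12 h and dosed orally as a suspension in 0.5% methylcellulose; controls get vehicle. At 1 h, blood is drawn from the abdominal aorta under pentobarbital (50 mg/kg ip) into 3.8% citrate (9:1). Plasma is spun at 1000g for 10 min, preincubated 4 min at 37 °C, clotted with thromboplastin and timed. The read-out is the clotting-time ratio versus vehicle controls.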

Mus musculus [3] = test: Ex vivo anticoagulant potency in ICR mouse blood assessed as 1.4 times prolongation of prothrombin time at 100 mg/kg, po after 1 hr relative to control; assay type: functional, organism-based; set-up: dose 100 mg/kg; in short: as §1
CYP3A4 = CYP3A4 (Homo sapiens, UniProt P08684); test: Inhibition of human CYP3A4 at 10 uM; assay type: ADME
In short: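 CYP3A4 from human B-lymphoblastoid cells expressing the enzyme (10 nM) is incubated with 100 µM testosterone and 10 µM compound for 30 min at 37 °C. 6β-Hydroxytestosterone is measured by HPLC-UV and reported as % inhibition.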

Plasma [4] = test: Anticoagulant potency in ICR mouse plasma assessed as concentration required to double prothrombin time; assay type: functional
Mus musculus [5] = test: Ex vivo anticoagulant potency in ICR mouse blood assessed as prothrombin time at 30 mg/kg, po after 1 hr relative to control; assay type: functional; in short: as §1
Prothrombin = Prothrombin (Homo sapiens, UniProt P00734); test: Inhibition of human thrombin after 30 mins
In short: (§2)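 Human proteases are incubated with compound for 30 min at 37 °C. Enzyme and substrate pairs are: thrombin 0.080 U/mL with S-2366; trypsin 0.040 µg/mL with S-2222; plasmin 0.040 U/mL with S-2366; kallikrein 0.020 U/mL with S-2302; t-PA 4000 U/mL with S-2288. p-Nitroanilide release is followed continuously for 5 min at 405 nm. Ki comes from Lineweaver–Burk plots at varied substrate levels, as means of three determinations.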

Plasma kallikrein = Plasma kallikrein (Homo sapiens, UniProt P03952); test: Inhibition of human kallikrein after 30 mins; in short: as §2
Trypsin = Trypsin (Homo sapiens, UniProt P07477+P07478+P35030); test: Inhibition of human trypsin after 30 mins; assay type: protein assay; in short: as §2
Plasminogen = Plasminogen (Homo sapiens, UniProt P00747); test: Inhibition of human plasmin after 30 mins; in short: as §2
[6] = target: Tissue-type plasminogen activator (Homo sapiens, UniProt P00750); test: Inhibition of human tPA after 30 mins; in short: as §2
[7] = Drug concentration in cynomolgus monkey at 0.3 mg/kg, iv after 5 mins; assay type: ADME, organism-based, Macaca fascicularis; set-up: dose 0.3 mg/kg, route intravenous; settings: in vivo, read-out: Drug uptake
In short: (§3)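 Fasted male cynomolgus monkeys (n = 3) are dosed iv in DMA/PEG400 or orally as a 0.5% methylcellulose suspension. Femoral vein blood is taken up to 24 h (from 5 min iv, from 15 min po). Plasma is deproteinized with acetonitrile, diluted with 0.01 mol/L ammonium formate at pH 3.0, and measured by LC/MS/MS. Values are means ± SD of three.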

[8] = AUC in cynomolgus monkey at 0.3 mg/kg, iv; assay type: ADME, organism-based, Macaca fascicularis; set-up: dose 0.3 mg/kg, route intravenous; settings: plasma; in short: as §3
[9] = Mean residence time in cynomolgus monkey at 0.3 mg/kg, iv; assay type: ADME, organism-based, Macaca fascicularis; set-up: dose 0.3 mg/kg, route intravenous; settings: in vivo; in short: as §3
[10] = Volume of distribution at steady state in cynomolgus monkey at 0.3 mg/kg, iv; assay type: ADME, organism-based, Macaca fascicularis; set-up: dose 0.3 mg/kg, route intravenous; settings: in vivo, read-out: Vdss; in short: as §3
[11] = Total clearance in cynomolgus monkey at 0.3 mg/kg, iv; assay type: ADME, organism-based, Macaca fascicularis; set-up: dose 0.3 mg/kg, route intravenous; settings: in vivo; in short: as §3
[12] = Cmax in cynomolgus monkey at 3 mg/kg, po; assay type: ADME, organism-based, Macaca fascicularis; set-up: dose 3 mg/kg, route oral; settings: in vivo; in short: as §3
[13] = Tmax in cynomolgus monkey at 3 mg/kg, po; assay type: ADME, organism-based, Macaca fascicularis; set-up: dose 3 mg/kg, route oral; settings: in vivo; in short: as §3
[14] = AUC in cynomolgus monkey at 3 mg/kg, po; assay type: ADME, organism-based, Macaca fascicularis; set-up: dose 3 mg/kg, route oral; settings: plasma; in short: as §3
[15] = Mean residence time in cynomolgus monkey at 3 mg/kg, po; assay type: ADME, organism-based, Macaca fascicularis; set-up: dose 3 mg/kg, route oral; settings: in vivo; in short: as §3
[16] = Oral bioavailability in cynomolgus monkey at 3 mg/kg; assay type: ADME, organism-based, Macaca fascicularis; settings: in vivo; in short: as §3

Sequence of CYP3A4 (P08684 whole entry): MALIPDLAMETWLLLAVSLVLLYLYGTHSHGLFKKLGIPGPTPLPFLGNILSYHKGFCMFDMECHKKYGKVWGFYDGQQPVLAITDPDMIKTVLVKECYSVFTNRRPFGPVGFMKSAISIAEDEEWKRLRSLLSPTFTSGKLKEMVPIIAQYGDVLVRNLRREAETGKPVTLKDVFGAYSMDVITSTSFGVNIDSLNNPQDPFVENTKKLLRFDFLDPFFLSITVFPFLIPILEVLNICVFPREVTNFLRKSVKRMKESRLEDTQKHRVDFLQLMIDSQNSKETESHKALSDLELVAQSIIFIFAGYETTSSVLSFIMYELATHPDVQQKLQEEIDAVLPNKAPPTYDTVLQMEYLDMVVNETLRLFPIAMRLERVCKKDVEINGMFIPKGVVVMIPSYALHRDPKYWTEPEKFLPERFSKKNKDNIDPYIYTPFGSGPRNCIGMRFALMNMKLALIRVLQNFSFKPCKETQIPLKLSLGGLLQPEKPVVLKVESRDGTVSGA
Sequence of Coagulation factor X (P00742 41-179 limits assumed): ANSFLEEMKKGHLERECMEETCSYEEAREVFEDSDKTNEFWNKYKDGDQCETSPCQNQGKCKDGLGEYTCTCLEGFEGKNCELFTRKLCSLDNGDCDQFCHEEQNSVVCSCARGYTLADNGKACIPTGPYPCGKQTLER
Sequence of Coagulation factor X (P00742 235-488 limits assumed): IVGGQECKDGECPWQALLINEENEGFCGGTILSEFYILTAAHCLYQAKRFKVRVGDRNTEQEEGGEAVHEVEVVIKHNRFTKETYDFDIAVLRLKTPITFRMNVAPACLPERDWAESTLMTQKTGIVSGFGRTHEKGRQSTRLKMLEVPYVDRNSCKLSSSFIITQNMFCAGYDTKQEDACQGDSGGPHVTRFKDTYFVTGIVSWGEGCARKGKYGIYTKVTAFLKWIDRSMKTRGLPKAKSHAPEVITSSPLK
Sequence of Tissue-type plasminogen activator (P00750 whole entry): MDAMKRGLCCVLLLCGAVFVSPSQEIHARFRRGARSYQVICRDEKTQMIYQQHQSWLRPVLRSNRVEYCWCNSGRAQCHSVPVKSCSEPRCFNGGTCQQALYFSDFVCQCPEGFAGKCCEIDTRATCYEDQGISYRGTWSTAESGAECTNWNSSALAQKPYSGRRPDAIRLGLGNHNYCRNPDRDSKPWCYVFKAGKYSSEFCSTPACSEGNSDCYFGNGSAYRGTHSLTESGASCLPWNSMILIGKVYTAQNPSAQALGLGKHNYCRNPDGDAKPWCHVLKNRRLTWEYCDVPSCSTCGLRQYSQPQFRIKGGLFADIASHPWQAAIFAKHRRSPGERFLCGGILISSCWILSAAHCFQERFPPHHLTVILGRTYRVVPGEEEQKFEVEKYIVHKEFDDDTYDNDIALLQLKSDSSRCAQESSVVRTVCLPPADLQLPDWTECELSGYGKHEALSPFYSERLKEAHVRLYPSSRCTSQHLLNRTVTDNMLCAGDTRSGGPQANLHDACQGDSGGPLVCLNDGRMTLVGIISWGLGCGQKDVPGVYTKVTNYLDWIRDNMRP
Sequence of Plasma kallikrein (P03952 20-390 limits assumed): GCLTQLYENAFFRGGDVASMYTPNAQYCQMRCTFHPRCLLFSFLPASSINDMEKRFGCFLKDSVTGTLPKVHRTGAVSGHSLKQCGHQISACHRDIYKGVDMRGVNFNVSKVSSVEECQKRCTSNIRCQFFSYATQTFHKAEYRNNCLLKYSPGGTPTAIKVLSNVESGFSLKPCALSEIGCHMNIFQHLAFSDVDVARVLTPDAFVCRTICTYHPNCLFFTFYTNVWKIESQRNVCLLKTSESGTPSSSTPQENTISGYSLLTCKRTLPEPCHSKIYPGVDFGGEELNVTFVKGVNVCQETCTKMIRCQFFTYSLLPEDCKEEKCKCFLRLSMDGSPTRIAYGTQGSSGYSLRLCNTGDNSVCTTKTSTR
Sequence of Plasma kallikrein (P03952 391-638 limits assumed): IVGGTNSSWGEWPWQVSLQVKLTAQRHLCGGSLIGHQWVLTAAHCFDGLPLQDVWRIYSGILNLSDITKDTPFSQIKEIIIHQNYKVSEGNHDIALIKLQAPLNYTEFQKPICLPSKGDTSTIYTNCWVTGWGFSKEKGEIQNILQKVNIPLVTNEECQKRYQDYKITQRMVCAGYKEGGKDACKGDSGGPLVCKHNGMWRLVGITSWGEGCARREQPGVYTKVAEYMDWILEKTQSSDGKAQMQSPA
Sequence of Plasminogen (P00747 97-580 limits assumed): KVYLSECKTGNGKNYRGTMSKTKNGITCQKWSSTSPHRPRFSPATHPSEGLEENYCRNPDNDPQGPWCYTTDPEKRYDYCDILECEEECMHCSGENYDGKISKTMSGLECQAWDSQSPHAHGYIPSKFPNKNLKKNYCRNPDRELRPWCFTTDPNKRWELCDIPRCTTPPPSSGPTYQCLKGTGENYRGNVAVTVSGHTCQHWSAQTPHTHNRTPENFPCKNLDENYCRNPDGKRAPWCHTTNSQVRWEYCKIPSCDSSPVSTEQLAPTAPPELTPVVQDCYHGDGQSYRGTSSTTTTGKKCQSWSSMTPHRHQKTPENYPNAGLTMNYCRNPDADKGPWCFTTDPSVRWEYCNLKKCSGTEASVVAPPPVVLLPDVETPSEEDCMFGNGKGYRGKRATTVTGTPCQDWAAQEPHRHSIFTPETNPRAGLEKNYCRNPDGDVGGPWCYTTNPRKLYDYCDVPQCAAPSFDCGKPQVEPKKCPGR
Sequence of Plasminogen (P00747 581-810 limits assumed): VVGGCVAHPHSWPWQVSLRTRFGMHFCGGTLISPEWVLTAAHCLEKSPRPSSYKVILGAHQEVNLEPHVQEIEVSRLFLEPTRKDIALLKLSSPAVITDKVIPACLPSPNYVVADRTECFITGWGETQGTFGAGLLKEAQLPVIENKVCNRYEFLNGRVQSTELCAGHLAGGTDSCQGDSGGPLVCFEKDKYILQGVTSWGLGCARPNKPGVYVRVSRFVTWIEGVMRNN

| IC50 (Coagulation factor X) [µM] | inhibition at 10 µM (CYP3A4) [%] | SMILES | 2PT (Plasma [1]) [µM] | 2PT (Plasma [4]) [µM] | Ratio (Mus musculus [5]) | further results |
| --- | --- | --- | --- | --- | --- | --- |
| 0.057 |  | CN(C)C(=O)Cc1cn2c(N3CCN(C(=O)CCS(=O)(=O)c4ccc5cc(Cl)ccc5c4)CC3)cccc2n1 | 2.5 |  |  |  |
|  |  | CC(=N)N1CC[C@H](Oc2ccc([C@H](Cc3ccc4ccc(C(=N)N)cc4c3)C(=O)O)cc2)C1 [DX-9065A] | 0.81 |  |  | Activity (Mus musculus [2]): Active; Activity (Mus musculus [3]): Active |
| 0.029 |  | O=C(CCS(=O)(=O)c1ccc2cc(Cl)ccc2c1)N1CCN(c2cccc3ncc(CO)n23)CC1 | 1.7 |  |  |  |
| 0.078 |  | O=C(CCS(=O)(=O)c1ccc2cc(Cl)ccc2c1)N1CCN(c2ccn3ccnc3c2)CC1 | 2.2 |  |  |  |
| 0.024 |  | O=C(CCS(=O)(=O)c1ccc2cc(Cl)ccc2c1)N1CCN(c2cccc3ncc([N+](=O)[O-])n23)CC1 | 3.6 |  |  |  |
| 0.84 |  | CN(C(=O)CCS(=O)(=O)c1ccc2cc(Cl)ccc2c1)C1CCN(c2cccc3nccn23)CC1 |  |  |  |  |
| 0.021 | 45 | O=C(CCS(=O)(=O)c1ccc2cc(Cl)ccc2c1)N1CCN(c2cccc3nccn23)CC1 | 1.4 | 1.7 | 2.5 |  |
| 0.018 |  | CC(C)(O)c1cn2c(N3CCN(C(=O)CCS(=O)(=O)c4ccc5cc(Cl)ccc5c4)CC3)cccc2n1 | 2.1 |  |  |  |
| 0.041 |  | CNC(=O)Cc1cn2c(N3CCN(C(=O)CCS(=O)(=O)c4ccc5cc(Cl)ccc5c4)CC3)cccc2n1 | 2 |  |  |  |
| 0.035 | 52 | Nc1cnc2cccc(N3CCN(C(=O)CCS(=O)(=O)c4ccc5cc(Cl)ccc5c4)CC3)n12 | 0.73 | 1.5 | 2.4 |  |
| 0.018 | 33 | CC(O)Cc1cn2c(N3CCN(C(=O)CCS(=O)(=O)c4ccc5cc(Cl)ccc5c4)CC3)cccc2n1 (stereo not given) | 1.1 | 1.5 | 3.2 |  |
| 0.024 |  | CC(=O)Nc1cnc2cccc(N3CCN(C(=O)CCS(=O)(=O)c4ccc5cc(Cl)ccc5c4)CC3)n12 | 1.8 |  |  |  |
| 0.045 |  | NC(=O)Cc1cn2c(N3CCN(C(=O)CCS(=O)(=O)c4ccc5cc(Cl)ccc5c4)CC3)cccc2n1 | 2.1 |  |  |  |
| 0.022 | 26 | CC(C)(O)Cc1cn2c(N3CCN(C(=O)CCS(=O)(=O)c4ccc5cc(Cl)ccc5c4)CC3)cccc2n1 | 0.86 | 1.7 | 2.4 |  |
| 0.087 |  | O=C(CCS(=O)(=O)c1ccc2cc(Cl)ccc2c1)N1CCN(c2ccc3nccn3c2)CC1 | 2.9 |  |  |  |
| 0.02 | 23 | CC(O)c1cn2c(N3CCN(C(=O)CCS(=O)(=O)c4ccc5cc(Cl)ccc5c4)CC3)cccc2n1 (stereo not given) | 1.2 | 1.8 | 2.5 |  |
| 0.093 |  | CCOC(=O)Cc1cn2c(N3CCN(C(=O)CCS(=O)(=O)c4ccc5cc(Cl)ccc5c4)CC3)cccc2n1 | 5.1 |  |  |  |
| 0.012 | 58 | Cc1cn2c(N3CCN(C(=O)CCS(=O)(=O)c4ccc5cc(Cl)ccc5c4)CC3)cccc2n1 | 0.96 | 1.3 | 2.9 |  |
| 0.009 | 15 | O=C(CCS(=O)(=O)c1ccc2cc(Cl)ccc2c1)N1CCN(c2cccc3nc(CO)cn23)CC1 | 1.4 | 1.4 | 1.3 | Ki (Coagulation factor X): 0.008 µM; Ki (Prothrombin): 0.96 µM; Ki (Plasma kallikrein): 14 µM; Ki (Trypsin): > 60 µM; Ki (Plasminogen): > 60 µM; Ki [6]: > 60 µM; concentration at 5 min [7]: 540 ng/mL; AUC [8]: 730 ng·h/mL; MRT [9]: 1.97 h; Vd [10]: 0.81 L/kg; clearance [11]: 7.33 mL/min/kg; Cmax [12]: 500 ng/mL; Tmax [13]: 1.33 h; AUC [14]: 2260 ng·h/mL; MRT [15]: 3.6 h; bioavailability [16]: 30.5% |
